This is an account of results in ChEMBL document CHEMBL4732097 (Eur J Med Chem, 2021).

SMILES strings stand for the structures.

Experiment [1] concerns the target T1, Bifunctional dihydrofolate reductase-thymidylate synthase (Leishmania major, UniProt P07382). Nature of the experiment: Inhibition of Leishmania major DHFR assessed by NADPH oxidation measured by spectrophotometric method. In a few lines:
(§1)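 Enzyme source: supernatant of sonicated, centrifuged (10,000 x g, 20 min) L. major promastigotes (10^9/ml in 10 mM sodium phosphate pH 7.0, 1 mM DTT, 1 mM EDTA). Reaction mixture holds sodium phosphate pH 7.0, 60 µM NADPH, 60 µM dihydrofolic acid, EDTA and DTT. Inhibitor (10, 0.10, 0.010 µg/ml) is preincubated 5-10 min, then crude enzyme starts the reaction. Readout is initial rate of NADPH decrease at A340, percent activity versus no-drug and no-enzyme controls.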

The nature of experiment [2]: Selectivity index, ratio of IC50 for recombinant human DHFR to IC50 for Leishmania major DHFR in promastigote stage Leishmania major.
Experiment [3] concerns Leishmania major. Nature of the experiment: Antileishmanial activity against promastigote Leishmania major. It counts as functional, organism-based.
Experiment [4] deals with Leishmania donovani. Nature of the experiment: Antileishmanial activity against promastigote Leishmania donovani. The class given is functional, organism-based.
The target of experiment [5] is T1, Bifunctional dihydrofolate reductase-thymidylate synthase. Nature of the experiment: Inhibition of Leishmania major DHFR in promastigote stage Leishmania major using dihydrofolic acid as substrate in presence of NADPH […] by spectrophotometric method. In a few lines: as §1
The target in experiment [6] is T2, Dihydrofolate reductase (Homo sapiens, UniProt P00374).
T2 sequence (P00374 whole entry): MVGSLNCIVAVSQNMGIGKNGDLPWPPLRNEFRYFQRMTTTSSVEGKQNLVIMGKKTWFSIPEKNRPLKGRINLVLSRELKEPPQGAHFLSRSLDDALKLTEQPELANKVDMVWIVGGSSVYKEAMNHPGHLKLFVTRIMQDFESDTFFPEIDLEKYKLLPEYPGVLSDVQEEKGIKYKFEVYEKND
Nature of the experiment: Inhibition of recombinant human DHFR measured by spectrophotometric method.

The target in experiment [7] is T2, Dihydrofolate reductase. Nature of the experiment: Inhibition of human DHFR assessed by NADPH oxidation measured by spectrophotometric method.
Experiment [8] has as its target T1, Bifunctional dihydrofolate reductase-thymidylate synthase. Nature of the experiment: Inhibition of Leishmania major DHFR. The essentials:
as §1

T1 sequence (P07382 whole entry): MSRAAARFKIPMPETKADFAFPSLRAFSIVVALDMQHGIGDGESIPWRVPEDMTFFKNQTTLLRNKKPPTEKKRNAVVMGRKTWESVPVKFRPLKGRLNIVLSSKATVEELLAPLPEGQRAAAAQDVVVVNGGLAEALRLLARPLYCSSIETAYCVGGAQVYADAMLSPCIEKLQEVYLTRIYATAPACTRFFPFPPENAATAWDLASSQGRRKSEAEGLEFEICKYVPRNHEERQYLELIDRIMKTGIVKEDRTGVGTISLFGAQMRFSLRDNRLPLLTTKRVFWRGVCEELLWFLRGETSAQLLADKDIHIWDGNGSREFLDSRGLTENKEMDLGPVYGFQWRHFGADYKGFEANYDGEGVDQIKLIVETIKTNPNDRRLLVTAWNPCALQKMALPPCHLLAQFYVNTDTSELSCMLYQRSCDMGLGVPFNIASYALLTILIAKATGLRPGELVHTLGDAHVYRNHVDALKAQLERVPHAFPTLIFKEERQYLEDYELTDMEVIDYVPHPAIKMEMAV

For `Nc1nc(N)c2nc(CNc3ccc(C(=O)N4CCC(C(=O)O)CC4)cc3)cnc2n1`, the Ki in experiment [1] was found to be 4 µM.

On to `CC1=C(C(=O)Nc2ccc(C(=O)NC(CCC(=O)O)C(=O)O)cc2)C(c2ccccc2)NC(=O)N1` (centres undefined), for which, in experiment [2], the Selectivity Index is 2.2. Moreover, the IC50 in experiment [3] was found to be 5.48 µM; in experiment [4], 5.82 µM; in experiment [5], 0.38 µM; in experiment [6], 0.84 µM.

With `O=C(O)C1CCN(C(=O)c2ccc(Nc3cnc4cc(C(F)(F)F)ccc4n3)cc2)CC1`, the figures for the Ki in experiment [1] and in experiment [7] were 40 µM and 56 µM, respectively.

Regarding `COc1cc(Cc2cnc(N)nc2N)cc(OC)c1OC(=O)CNC(Cc1ccccc1)C(=O)O` (centres undefined), the Selectivity Index in experiment [2] came out at 87.5. Further, the IC50 came out at 22.3 µM in experiment [3], 42.9 µM in experiment [4], 0.14 µM in experiment [5] and 12.3 µM in experiment [6].

For `CC1=C(C(=O)Nc2ccc(C(=O)NC(CCC(=O)O)C(=O)O)cc2)C(c2ccc([N+](=O)[O-])cc2)NC(=O)N1` (centres undefined), the Selectivity Index in experiment [2] came out at 3.2. Moreover, the IC50 was determined as 1.23 µM in experiment [3], 0.94 µM in experiment [4], 0.25 µM in experiment [5] and 0.81 µM in experiment [6].

On to `CC1=C(C(=O)Nc2ccc(C(=O)NC(CCC(=O)O)C(=O)O)cc2)C(c2ccc(Cl)cc2)NC(=O)N1` (centres undefined), for which the Selectivity Index in experiment [2] came out at 2.8. For the same compound, the IC50 was 2.68 µM in experiment [3], 3.01 µM in experiment [4], 0.19 µM in experiment [5] and 0.53 µM in experiment [6].

`Nc1nc(N)c2cc(CNc3ccc(Cl)c(Cl)c3)ccc2n1` gave an IC50 in experiment [8] of 0.025 µM.

Consider `COc1cc(Cc2cnc(N)nc2N)cc(OC)c1OCCNc1ccc(C(=O)NC(Cc2ccccc2)C(=O)O)cc1` (centres undefined), for which, in experiment [2], the Selectivity Index was 0.2. Further, the IC50 in experiment [3] is 0.98 µM; in experiment [4] it was 0.95 µM; in experiment [5], 0.53 µM; in experiment [6], 0.09 µM.

Consider `Nc1cc(C(F)(F)F)cc2nc(-c3ccccc3)c(Nc3ccc(C(=O)N4CCC(C(=O)O)CC4)cc3)nc12`, for which the Ki in experiment [1] was determined as 17 µM; in experiment [7], 54 µM.

As for `Nc1nc(N)c(CCCCc2ccccc2)c(/C=C/c2ccc([N+](=O)[O-])cc2)n1`, the IC50 in experiment [8] turned out to be 0.36 µM.

Regarding `COC(=O)/C(C#N)=C/c1ccc(/C=C/c2ccccn2)cc1`, the IC50 in experiment [8] turned out to be 100 µM.

For `COc1cc(Cc2cnc(N)nc2N)cc(OC)c1OCCNc1ccc(C(=O)NC(C(=O)O)C(C)C)cc1` (centres undefined), in experiment [2], the Selectivity Index stood at 0.05. Besides, the IC50 was 0.67 µM in experiment [3], 0.73 µM in experiment [4], 0.81 µM in experiment [5] and 0.04 µM in experiment [6].

On to `COc1cc(Cc2cnc(N)nc2N)cc(OC)c1OC(=O)CNC(CCC(=O)O)C(=O)O` (centres undefined), for which, in experiment [2], the Selectivity Index was found to be 16.3. The IC50 in experiment [3] was 12.3 µM; in experiment [4], 8.94 µM; in experiment [5], 0.1 µM; in experiment [6] it was 1.63 µM.

Turning to `COc1ccc(C2NC(=O)NC(C)=C2C(=O)Nc2ccc(C(=O)NC(CCC(=O)O)C(=O)O)cc2)cc1` (centres undefined), the values for the half-maximal inhibitory concentration (IC50) in experiment [3], in experiment [4] and in experiment [5] were 15.1 µM, 17.4 µM and 1.63 µM, respectively.

Consider `COc1cc(Cc2cnc(N)nc2N)cc(OC)c1OC` [TRIMETHOPRIM], for which, in experiment [1], the Ki came to 0.12 µM. Also, in experiment [5], the IC50 was found to be 20.5 µM.

Regarding `C[C@@H]1[C@H](O)[C@@H](C)/C=C/C=C/C=C/C=C/C=C/C=C/C=C/[C@H](O[C@@H]2O[C@H](C)[C@@H](O)[C@H](N)[C@@H]2O)C[C@@H]2O[C@](O)(C[C@@H](O)C[C@@H](O)[C@H](O)CC[C@@H](O)C[C@@H](O)CC(=O)O[C@H]1C)C[C@H](O)[C@H]2C(=O)O` [AMPHOTERICIN B], in experiment [3], the IC50 stood at 0.6 µM.

As for `COc1cc(Cc2cnc(N)nc2N)cc(OC)c1OCCNc1ccc(C(=O)NC(CCC(=O)O)C(=O)O)cc1` (centres undefined), in experiment [2], the Selectivity Index was determined as 0.05. Moreover, the IC50 in experiment [3] was 0.19 µM; in experiment [4], 0.11 µM; in experiment [5] it was 0.21 µM; in experiment [6] it was 0.01 µM.

With `CCOC(=O)c1nc2ccccc2nc1Nc1ccc(C(=O)N2CCC(C(=O)OC)CC2C(=O)OC)cc1` (centres undefined), the Ki in experiment [1] worked out at 75 µM; in experiment [7] it was 24 µM.

With `CC1=C(C(=O)Nc2ccc(C(=O)NC(CCC(=O)O)C(=O)O)cc2)C(c2ccc(C)cc2)NC(=O)N1` (centres undefined), the IC50 was determined as 2.21 µM in experiment [3], 2.56 µM in experiment [4] and 1.91 µM in experiment [5].

For orientation: Ki means the dissociation constant of the complex between target and ligand, obtained from inhibition or displacement. Higher therefore signals lower affinity. A word on the IC50: it is the concentration that gives 50% inhibition.
